# This is a sample that favours compounds with a hit; in the whole collection about 3.1% have one here.
# KCNQ1 act: potentiators or activators of KCNQ1 channel, primary screen, cell-based, thallium flux, high-throughput; actives 0.35% (n = 310,000); AID 2648, 2010; CHO-K1 KCNQ1, thallium flux FluxOR fluorescence; stronger effect = higher value; B-score at 10 µM;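 active = fluorescence ratio B-score, a plate-corrected score, at least three library SD, with initial intensity B-score within 5 SD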
#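 Medium – assay buffer, equal DMSO in all wells · Material – CHO-K1 cell line with stable KCNQ1 potassium channel expression · Signal – kinetic FluxOR thallium fluorescence, 10-s 1-Hz baseline, 110-s post-stimulus read · Compound – single concentration per compound, DMSO matched to controls · Schedule – 37 °C overnight plating, 90-min dark dye load, 20-min compound pretreatment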
# KCNQ1 block: inhibitors of human KCNQ1 channel, primary screen, cell-based, thallium flux, high-throughput; B-score at 10 µM; Potassium voltage-gated channel subfamily KQT member 1 (Homo sapiens), P51787; actives 1.3% (n = 310,000); AID 2642, 2010; CHO-K1 KCNQ1, FluxOR thallium flux fluorescence; stronger effect = higher value;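 active = compounds whose thallium flux B-score, printed positive for inhibition, exceeds three library SD while starting fluorescence stays within three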;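 also: channel opened by potassium depolarization with thallium stimulus after 20 min compound exposure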
# KCNK3 block: human KCNK3 channel inhibitors, primary screen, CHO cells, FluxOR thallium flux, B-score | Potassium channel subfamily K member 3 (Homo sapiens), O14649 | FluxOR fluorescence; stronger effect = lower value | B-score at 10 µM | actives 0.84% (n = 340,000);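 active = B-score under library mean minus 4 SD, starting fluorescence ratio at most library mean plus 5 SD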;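 also: more negative B-score means stronger inhibition of thallium flux through KCNK3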
# KCNK9 block: KCNK9 potassium channel inhibitors, primary screen, HEK293 cells, thallium flux | Potassium channel subfamily K member 9 (Homo sapiens), Q9NPC2 | FluxOR thallium flux fluorescence; stronger effect = lower value | B-score at 10 µM | actives 1.2% (n = 310,000) | AID 488922, 2010;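 active = ratio B-score over 3 SD below the library mean, with starting fluorescence within 5 SD of its mean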;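 also: negative B-score means less thallium flux so channel inhibition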
# hERG protect: hERG rescue from dofetilide block, primary screen, cell-based, CHO-hERG, FluxOR thallium flux, dofetilide IC70; Voltage-gated inwardly rectifying potassium channel KCNH2 (Homo sapiens), Q12809; dofetilide IC70 present; activation (rescue from dofetilide block), less the hit threshold, % at 10 µM; actives 0.51% (n = 310,000);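 active = activation above the mean of controls blocked by dofetilide plus 5 SD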;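 also: thallium influx through hERG after potassium depolarization seen as dye fluorescence rise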
# Target sequence (Q12809 whole entry, looked up): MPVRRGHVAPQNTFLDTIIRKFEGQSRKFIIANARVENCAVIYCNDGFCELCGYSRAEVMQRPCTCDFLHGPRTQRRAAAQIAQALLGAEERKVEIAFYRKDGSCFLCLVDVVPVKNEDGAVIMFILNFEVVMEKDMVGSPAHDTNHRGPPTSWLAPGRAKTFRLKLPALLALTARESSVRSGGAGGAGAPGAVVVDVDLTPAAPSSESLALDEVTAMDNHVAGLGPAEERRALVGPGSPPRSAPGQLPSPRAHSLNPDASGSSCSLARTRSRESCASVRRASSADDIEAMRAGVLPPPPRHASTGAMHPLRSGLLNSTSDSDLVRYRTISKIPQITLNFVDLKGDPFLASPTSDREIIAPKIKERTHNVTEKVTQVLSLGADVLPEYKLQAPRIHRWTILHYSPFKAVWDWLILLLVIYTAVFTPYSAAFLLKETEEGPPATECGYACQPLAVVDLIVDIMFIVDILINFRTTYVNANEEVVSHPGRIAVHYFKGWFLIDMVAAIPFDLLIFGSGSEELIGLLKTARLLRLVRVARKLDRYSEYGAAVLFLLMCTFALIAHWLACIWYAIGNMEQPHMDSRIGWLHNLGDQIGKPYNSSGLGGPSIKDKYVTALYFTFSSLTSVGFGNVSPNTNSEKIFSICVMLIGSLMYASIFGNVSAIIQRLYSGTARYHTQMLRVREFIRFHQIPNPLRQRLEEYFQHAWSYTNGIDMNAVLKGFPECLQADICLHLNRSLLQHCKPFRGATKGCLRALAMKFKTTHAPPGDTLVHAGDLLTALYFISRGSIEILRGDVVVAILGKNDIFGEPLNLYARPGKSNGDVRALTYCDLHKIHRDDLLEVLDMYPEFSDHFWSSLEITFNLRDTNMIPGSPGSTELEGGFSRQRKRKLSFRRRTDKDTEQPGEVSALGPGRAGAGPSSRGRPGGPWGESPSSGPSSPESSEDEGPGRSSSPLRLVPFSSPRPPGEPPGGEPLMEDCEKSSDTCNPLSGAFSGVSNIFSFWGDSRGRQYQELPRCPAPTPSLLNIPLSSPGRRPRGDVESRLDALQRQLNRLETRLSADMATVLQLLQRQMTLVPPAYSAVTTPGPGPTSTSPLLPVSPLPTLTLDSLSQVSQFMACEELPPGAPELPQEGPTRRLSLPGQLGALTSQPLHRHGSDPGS
# KCNK9 inh conf: KCNK9 potassium channel inhibitors, confirmation, HEK293 cells, thallium flux, duplicate. shares compounds with KCNK9 block. FluxOR thallium flux fluorescence. inhibition, % at 10 µM. actives 43% (n = 4,900). AID 492992, 2010;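 active = thallium signal inhibited by more than 5 SD of the compound-free buffer control wells, on both duplicate plates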;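 also: 0% = assay buffer control wells without compound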
# Kir21 sel: mouse Kir2.1 channel inhibition, confirmation, selectivity assay for KCNK9 modulator project, cell-based, HEK293, thallium flux | inhibition, % at 10 µM | actives 4% (n = 4,900) | AID 492993, 2010 | shares compounds with KCNK9 block | Kir2.1 cells, FluxOR thallium flux fluorescence;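 active = thallium signal drop more than 5 SD beyond the mean of the no-compound control wells, seen in both duplicate plates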;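 also: signal is fluorescence rise after thallium addition divided by baseline fluorescence; plate controls were assay buffer only for no effect and full block by chlorpromazine control for full effect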
# KCNK9 uninduced: thallium flux in non-induced HEK293 cells, confirmation, counter-screen for KCNK9 inhibitor project, cell-based, second counter screen, non-induced KCNK9-HEK293 | shares compounds with KCNK9 block | FluxOR thallium flux | inhibition, % at 10 µM | actives 40% (n = 4,900) | AID 492997, 2010;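 active = thallium signal drop beyond 5 SD of the untreated control mean, on both duplicate plates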;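 also: plate controls were buffer only IC0 wells for no effect and SID17386958 at its maximal inhibitory level for full effect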
# * hit, by the source's call; i = inactive; . = no result given.
SMILES,KCNQ1 act,KCNQ1 block,KCNK3 block,KCNK9 block,hERG protect,KCNK9 inh conf,Kir21 sel,KCNK9 uninduced
COc1cccc(NC(=O)N(Cc2ccco2)C(C)c2cccs2)c1 (stereo not given),i,i,i,i,-9,.,.,.
COc1ccc2c(c1)/C(=N/OC(=O)c1cccs1)CCC2,i,i,i,-12*,-12,i,i,i
Cc1cccc(-c2noc(CN(C(=O)C(c3ccccc3)c3ccccc3)C(C)C)n2)c1,i,6*,-12*,-17*,-9,54%*,i,i
COc1ccc(OC)c(C(c2nnnn2C2CCCC2)N2CCN(c3ccc(F)cc3)CC2)c1 (stereo not given),i,6*,i,-15*,-2,52%*,i,44%*
COC(=O)/N=C(/Cc1ccc(OC)cc1)c1ccc(OC)cc1,i,i,i,i,0,i,i,i
COC(=O)c1c(NC(=O)c2ccccc2)sc2c1CC(C)(C)OC2,i,i,i,i,-4,.,.,.
CC(C)CCNC(=O)c1c(CSc2ccccc2)noc1C(=O)NCc1ccccc1,i,i,i,i,-9,i,i,i
CN1c2ccccc2-c2nc3ccccc3n2C1c1cccs1 (stereo not given),i,i,i,-8.6*,-14,38%*,i,42%*
Cc1ccc(C)c(C(=O)COC(=O)c2cc([N+](=O)[O-])ccc2NCCO)c1,11*,i,i,-8.2*,-9,59%*,i,i
CCCC(=O)OC(C(=O)Nc1cc(C(F)(F)F)ccc1Cl)c1ccccc1 (stereo not given),i,i,i,-13*,-12,46%*,i,46%*
Cc1cccc(CSCCNC(=O)c2ccc(N(C)S(=O)(=O)c3ccccc3)cc2)c1,i,7*,i,i,-3,i,i,i
COc1ccc(C(CC(=O)Nc2ccccn2)N2Cc3ccccc3C2=O)cc1OC (stereo not given),i,i,i,i,-1,.,.,.
CCN1c2ccccc2-c2nc3ccccc3n2C1c1ccncc1 (stereo not given),i,i,i,i,-10,.,.,.
O=C(COC(=O)c1cc(S(=O)(=O)N2CCCC2)ccc1O)NCCc1ccccc1,.,.,i,.,.,.,.,.
CCN(Cc1ccccc1)C(c1cccs1)c1nnnn1C1CCCCC1 (stereo not given),i,i,i,-12*,-5,56%*,i,34%*
COCCn1c(=S)[nH]c2ccccc21,i,i,i,i,-8,.,.,.
COc1ccccc1OCCOc1ccc(/C=C2\C(=N)N3N=C(S(C)(=O)=O)SC3=NC2=O)cc1,i,i,i,i,-26,i,i,i
CCCOc1ccc(Cc2c(Cl)nc(SC)nc2OC)cc1,i,i,i,i,-5,i,i,i
O=C(CSc1nnc(Nc2ccccc2F)s1)NC1CC1,.,.,i,.,.,.,.,.
COc1ccc(Oc2ncc(CN3CCN(c4ccccc4)CC3)s2)cc1,i,i,i,i,-3,i,i,i
O=C(COc1coc(CN2CCc3ccccc32)cc1=O)Nc1cccc(F)c1,i,i,i,i,-12,.,.,.
COc1ccc(/C=C(/CC(=O)Nc2ccccc2)c2nc3ccccc3s2)cc1,i,i,i,i,-7,.,.,.
COc1ccc(S(=O)(=O)N2CCCCC2)cc1NC(=O)C1CC1C (stereo not given),.,.,i,.,.,.,.,.
CN(C)C(CNc1ncnc2sc3c(c12)CCCC3)c1ccco1 (stereo not given),i,i,i,i,-5,i,i,i
CCc1cccc(NC(=O)C2CCCN(S(=O)(=O)c3cccs3)C2)c1 (stereo not given),i,i,i,i,-9,.,.,.
SMILES,KCNQ1 act,KCNQ1 block,KCNK3 block,KCNK9 block,hERG protect,KCNK9 inh conf,Kir21 sel,KCNK9 uninduced
CCc1nc(N(CC)CC)c2oc3ccccc3c2n1,i,i,i,i,-10,.,.,.
CCN(CC)c1ccc(S(=O)(=O)N2CCOCC2)cc1NC(=O)CN1CCc2ccccc2C1,i,i,i,-10*,-3,51%*,i,i
O=C(CC(Nc1ccccc1Cl)C(=O)OCC(=O)c1cccs1)c1ccccc1 (stereo not given),i,i,i,-9.4*,-10,42%*,i,28%*
O=C(Nc1cccn(Cc2c(Cl)cccc2Cl)c1=O)c1c(Cl)cccc1Cl,i,i,i,-10*,-13,54%*,i,i
CCOC(=O)C1CCCN(C(=O)c2ccc(Cl)c(S(=O)(=O)N3CCCCCC3)c2)C1 (stereo not given),i,i,i,i,-12,i,i,i
Cc1cc2ccccn2c1C(=O)c1ccccc1F,i,i,i,-12*,-7,i,i,i
O=C(N/N=C\c1ccc(Cl)cc1)c1sccc1-n1cccc1,i,i,i,i,-12,.,.,.
CCOC(=O)c1c(NC(=O)CSc2nc3ccccc3s2)sc(C)c1C,i,i,i,i,-11,i,i,i
O=C(NCc1ccco1)c1cc(NS(=O)(=O)c2cccc([N+](=O)[O-])c2)ccc1O,i,i,i,i,-11,i,i,i
O=C(C(c1ccccc1)c1ccccc1)N1CCCc2ccccc21,i,i,i,-11*,-11,44%*,i,42%*
NC(=O)C1CCN(C(=O)C(Cc2ccccc2)NC(=O)c2ccccc2)CC1 (stereo not given),.,.,i,.,.,.,.,.
COc1ccccc1C(=O)/C=C/c1ccc(N2CCCCC2)c([N+](=O)[O-])c1,i,i,i,-10*,-4,50%*,i,31%*
O=C(CCS(=O)(=O)Cc1ccccc1)N1CCc2ccccc2C1,i,i,i,i,-8,i,i,i
Cc1cccc(NC(=O)CSCC(=O)Nc2ccccc2N2CCCCC2)c1,i,i,i,i,-9,.,.,.

# Screening results as filed in PubChem BioAssay.
